Laboratory results from ChEMBL document CHEMBL3085686, “New 7-methylguanine derivatives targeting the influenza polymerase PB2 cap-binding domain” (J Med Chem, 2013).

How the values were obtained:
[1] = Inhibition of influenza A virus His-tagged H3N2 RNA polymerase PB2 cap-binding domain interaction with EDA-m7GpppA by AlphaScreen assay
In short: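 His-tagged H3N2 PB2 cap-binding domain binding a biotinylated cap analogue (Biotin-EDA-m7GpppA), read by AlphaScreen with Ni(II)-chelate beads at 7.5 µg/ml each. Compound was 11-point 1:1 serially diluted from 200 µM. Incubation at room temperature in subdued light. IC50 reported.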

[2] = Inhibition of influenza A virus biotinylated GST-His-tagged H3N2 RNA polymerase PB2 cap-binding domain interaction with EDA-m7GpppA by AlphaScreen assay
Influenza A virus [3] = experiment: Antiviral activity against Influenza A virus (A/Aichi/2/68(H3N2)) VR-547 infected in MDCK cells assessed as reduction in virus-induced cytopathic effect at 50 uM after 48 hrs by CellTiter-Glo assay; format: functional, Influenza A virus (A/Aichi/2/1968(H3N2)); design: scale not given: the % may be the effect or the level left
Influenza A virus [4] = experiment: Binding affinity to influenza A virus H5N1 RNA polymerase PB2 cap-binding domain at 10 uM by biacore-based SPR analysis
In short: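 Purified H5N1 PB2 cap-binding domain amine-coupled to a CM7 chip at 30 µg/ml in 10 mM phosphate pH 6.5 with 5 mM m7GTP, giving about 7000 RU. Compound injected at 10 µM final (0.5% DMSO) in Tris/EDTA/NaCl/P20/1 mM DTT running buffer at 10 µL/min. Sensorgrams were double-referenced and DMSO-corrected.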

[5] = Inhibition of influenza A virus RNA polymerase PB2 domain-mediated cap binding
[6] = Binding affinity to influenza A virus H5N1 RNA polymerase PB2 cap-binding domain by biacore-based SPR analysis
In short: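 H5N1 PB2-CBD was immobilised by amine coupling (30 µg/ml, with 5 mM m7GTP, pH 6.5; about 7000 RU). Analyte was run over 200 µM to 1 nM in Tris/EDTA/NaCl/P20/DTT buffer with 0.5% DMSO. Data were double-referenced and DMSO-corrected. KD came from a linear curve fit.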

Row | SMILES | IC50 [1] [µM] | IC50 [2] [µM] | Activity (Influenza A virus [3]) [%] | RU (Influenza A virus [4]) | IC50 [5] [µM] | Kd [6] [µM]
1 | C[n+]1cn(CC(=O)N[C@H](Cc2ccccc2)C(=O)O)c2nc(N)nc([O-])c21 | 65 | ≥ 200 | – | – | – | –
2 | C[n+]1cn(CC(=O)N[C@@H](Cc2ccc(O)cc2)C(=O)O)c2nc(N)nc([O-])c21 | 80 | ≥ 200 | – | – | – | –
3 | C[n+]1cn(CC(=O)c2ccc3c(c2)NC(=O)CO3)c2nc(N)nc([O-])c21 | 23 | ≥ 200 | – | – | – | –
4 | C[n+]1cn(CCCC(=O)O)c2nc(NCCCC(=O)O)nc([O-])c21 | 141 | ≥ 200 | – | – | – | –
5 | C[n+]1cn(CC(=O)O)c2nc(N)nc([O-])c21 | ≥ 200 | ≥ 200 | – | – | – | –
6 | C[n+]1cn(CC(=O)O)c2nc(NCCCCC(=O)O)nc([O-])c21 | 95 | ≥ 200 | – | – | – | –
7 | C[n+]1cn(CC(=O)N[C@@H](CC(=O)O)C(=O)O)c2nc(N)nc([O-])c21 | 33 | 124 | – | – | – | –
8 | C[n+]1cn(CC(=O)NCC(=O)O)c2nc(N)nc([O-])c21 | ≥ 200 | ≥ 200 | – | – | – | –
9 | C[n+]1cn(-c2ccc(C(=O)O)cc2)c2nc(N)nc([O-])c21 | 181 | ≥ 200 | – | – | – | –
10 | C[n+]1cn(CC(=O)c2ccc3ccccc3c2)c2nc(N)nc([O-])c21 | 7.6 | ≥ 200 | -3.2 | – | – | –
11 | C[n+]1cn(CC(=O)Nc2cc(C(=O)O)cc(C(=O)O)c2)c2nc(N)nc([O-])c21 | ≥ 200 | ≥ 200 | – | – | – | –
12 | C[n+]1cn(CCCCC(=O)O)c2nc(NCCCCC(=O)O)nc([O-])c21 | 5.3 | ≥ 200 | -3.3 | 17.5 | – | –
13 | C[n+]1cn(CC(=O)O)c2nc(NCC(=O)O)nc([O-])c21 | 44 | ≥ 200 | – | – | – | –
14 | C[n+]1cn(CC(=O)N[C@@H](CCC(=O)O)C(=O)O)c2nc(N)nc([O-])c21 | 45 | ≥ 200 | -1.8 | 13.8 | – | –
15 | C[n+]1cn(CC(=O)c2ccccc2)c2nc(N)nc([O-])c21 | 13.7 | ≥ 200 | -2.3 | – | – | –
16 | C[n+]1cn(CCCCC(=O)O)c2nc(N)nc([O-])c21 | ≥ 200 | ≥ 200 | – | – | – | –
17 | NC(=O)c1cc(C(=O)Cn2cnc3c(=O)[nH]c(N)nc32)ccc1O | 49 | 141 | -0.5 | 20.4 | – | –
18 | CC(=O)Nc1nc([O-])c2c(n1)n(CC(=O)O)c[n+]2C | ≥ 200 | ≥ 200 | – | – | – | –
19 | C[n+]1cn(CCCCCC(=O)O)c2nc(N)nc([O-])c21 | ≥ 200 | ≥ 200 | – | – | – | –

Row | SMILES | IC50 [1] [µM] | IC50 [2] [µM] | Activity (Influenza A virus [3]) [%] | RU (Influenza A virus [4]) | IC50 [5] [µM] | Kd [6] [µM]
20 | C[n+]1cn(CC(=O)N[C@H](CC(=O)O)C(=O)O)c2nc(N)nc([O-])c21 | 91 | ≥ 200 | – | – | – | –
21 | NC(=O)c1cc(C(=O)Cn2c[n+](Cc3ccccc3)c3c([O-])nc(N)nc32)ccc1O | 195 | ≥ 200 | – | – | – | –
22 | C[n+]1cn(CC(=O)N[C@H](Cc2ccccc2)C(=O)O)c2nc(NCCCCC(=O)O)nc([O-])c21 | 53 | ≥ 200 | – | – | – | –
23 | CC(C(=O)c1ccccc1)n1c[n+](C)c2c([O-])nc(N)nc21 (stereo not given) | 65 | ≥ 200 | – | – | – | –
24 | Nc1nc2c(c(=O)[nH]1)[n+](Cc1ccccc1)cn2CCCCO | ≥ 200 | ≥ 200 | – | – | 45 | –
25 | C[n+]1cn(CC(=O)c2ccc(O)c(C(N)=O)c2)c2nc(N)nc([O-])c21 | 7.5 | ≥ 200 | -0.2 | 85.8 | – | 13
26 | COc1ccc(-n2c[n+](C)c3c([O-])nc(N)nc32)cc1OC | 50 | ≥ 200 | – | – | – | –
27 | C[n+]1cn(CC(=O)N[C@@H](Cc2ccccc2)C(=O)O)c2nc(N)nc([O-])c21 | 88 | ≥ 200 | – | – | – | –
28 | C=CC[n+]1cn(CC(=O)c2ccc(O)c(C(N)=O)c2)c2nc(N)nc([O-])c21 | 60 | ≥ 200 | 0 | – | – | –
29 | C[n+]1cn(-c2cccc(C(=O)O)c2)c2nc(N)nc([O-])c21 | 44 | ≥ 200 | – | – | – | –
30 | CC(=O)Nc1nc([O-])c2c(n1)n(CC(=O)c1ccc(O)c(C(N)=O)c1)c[n+]2C | 129 | ≥ 200 | – | – | – | –
31 | C[n+]1cn(CC(=O)c2ccc(O)c(C(=O)O)c2)c2nc(N)nc([O-])c21 | 0.6 | 2.2 | – | – | – | –
32 | C[n+]1cn(CCC(=O)O)c2nc(N)nc([O-])c21 | ≥ 200 | ≥ 200 | – | – | – | –
33 | C[n+]1cn(C(C(=O)c2ccccc2)c2ccccc2)c2nc(N)nc([O-])c21 (stereo not given) | 42 | ≥ 200 | – | – | – | –
34 | CC[n+]1cn(CC(=O)c2ccc(O)c(C(N)=O)c2)c2nc(N)nc([O-])c21 | 3.6 | ≥ 200 | 0.3 | – | – | –
35 | Nc1nc2c(ncn2CC(=O)c2ccc(O)c(C(=O)O)c2)c(=O)[nH]1 | 5.6 | 4.8 | 1.1 | 22.6 | – | –
36 | C[n+]1cn(CCCC(=O)O)c2nc(N)nc([O-])c21 | ≥ 200 | ≥ 200 | – | – | – | –
37 | C[n+]1cn(-c2ccccc2)c2nc(N)nc([O-])c21 | 140 | ≥ 200 | – | – | – | –
